# According to ChEMBL document CHEMBL1131099, “Biologically active oligodeoxyribonucleotides. 5. 5'-End-substituted d(TGGGAG) possesses anti-human immunodeficiency virus type 1 activity by forming a G-quadruplex structure” (J Med Chem, 1998):
# Tests used:
# [1] = tested on: MT4; assay: In vitro inhibitory activity for cytopathicities induced by HIV-1III B against MT-4 cells.; assay type: functional, cell-based; details: Homo sapiens
# Procedure, shortened: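 Exponentially growing MT-4 cells were pelleted (140g, 5 min), infected in a small volume of RPMI-1640 with 100 TCID50 HIV-1 IIIB for 1 h, washed, and plated at 2.5 × 10⁴ cells/well with serial oligonucleotide dilutions. Viability was read by MTT at day 6. IC50 was taken from dose-response curves, as the mean of duplicate or quadruplicate ± SD.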
# [2] = tested on: MT4; assay: Cytotoxicity was measured against MT-4 cells using MTT assay.; assay type: functional; details: Homo sapiens
SMILES,IC50 [1] [µM],CC50 [2] [µM]
Cc1cn([C@H]2C[C@H](OP(=O)(O)OC[C@H]3O[C@@H](n4cnc5c(=O)[nH]c(N)nc54)C[C@@H]3OP(=O)(O)OC[C@H]3O[C@@H](n4cnc5c(=O)[nH]c(N)nc54)C[C@@H]3OP(=O)(O)OC[C@H]3O[C@@H](n4cnc5c(=O)[nH]c(N)nc54)C[C@@H]3OP(=O)(O)OC[C@H]3O[C@@H](n4cnc5c(N)ncnc54)C[C@@H]3OP(=O)(O)OC[C@H]3O[C@@H](n4cnc5c(=O)[nH]c(N)nc54)C[C@@H]3O)[C@@H](CO[Si](C)(C)C(C)(C)C)O2)c(=O)[nH]c1=O,> 40,1.2
Cc1cn([C@H]2C[C@H](OP(=O)(O)OC[C@H]3O[C@@H](n4cc(C)c(=O)[nH]c4=O)C[C@@H]3OP(=O)(O)OC[C@H]3O[C@@H](n4cnc5c(O)nc(N)nc54)C[C@@H]3OP(=O)(O)OC[C@H]3O[C@@H](n4cnc5c(O)nc(N)nc54)C[C@@H]3O)[C@@H](COCc3ccc(OCc4ccccc4)c(OCc4ccccc4)c3)O2)c(=O)[nH]c1=O,> 50,33
Cc1cn([C@H]2C[C@H](OP(=O)(O)OC[C@H]3O[C@@H](n4cnc5c(=O)[nH]c(N)nc54)C[C@@H]3OP(=O)(O)OC[C@H]3O[C@@H](n4cnc5c(=O)[nH]c(N)nc54)C[C@@H]3OP(=O)(O)OC[C@H]3O[C@@H](n4cnc5c(=O)[nH]c(N)nc54)C[C@@H]3OP(=O)(O)OC[C@H]3O[C@@H](n4cnc5c(N)ncnc54)C[C@@H]3OP(=O)(O)OC[C@H]3O[C@@H](n4cnc5c(=O)[nH]c(N)nc54)C[C@@H]3O)[C@@H](COCc3ccc4ccc5cccc6ccc3c4c56)O2)c(=O)[nH]c1=O,1.8,> 40
Cc1cn([C@H]2C[C@H](OP(=O)(O)OC[C@H]3O[C@@H](n4cnc5c(=O)[nH]c(N)nc54)C[C@@H]3OP(=O)(O)OC[C@H]3O[C@@H](n4cnc5c(=O)[nH]c(N)nc54)C[C@@H]3OP(=O)(O)OC[C@H]3O[C@@H](n4cnc5c(=O)[nH]c(N)nc54)C[C@@H]3OP(=O)(O)OC[C@H]3O[C@@H](n4cnc5c(N)ncnc54)C[C@@H]3OP(=O)(O)OC[C@H]3O[C@@H](n4cnc5c(=O)[nH]c(N)nc54)C[C@@H]3O)[C@@H](COCc3cc(OCc4ccccc4)cc(OCc4ccccc4)c3)O2)c(=O)[nH]c1=O,0.49,> 40
Cc1cn([C@H]2C[C@H](OP(=O)(O)OC[C@H]3O[C@@H](n4cnc5c(=O)[nH]c(N)nc54)C[C@@H]3OP(=O)(O)OC[C@H]3O[C@@H](n4cnc5c(=O)[nH]c(N)nc54)C[C@@H]3OP(=O)(O)OC[C@H]3O[C@@H](n4cnc5c(=O)[nH]c(N)nc54)C[C@@H]3OP(=O)(O)OC[C@H]3O[C@@H](n4cnc5c(N)ncnc54)C[C@@H]3OP(=O)(O)OC[C@H]3O[C@@H](n4cnc5c(=O)[nH]c(N)nc54)C[C@@H]3O)[C@@H](COC3(c4ccccc4)c4ccccc4-c4ccccc43)O2)c(=O)[nH]c1=O,1.3,> 40
Cc1cn([C@H]2C[C@H](OP(=O)(O)OC[C@H]3O[C@@H](n4cnc5c(O)nc(N)nc54)C[C@@H]3OP(=O)(O)OC[C@H]3O[C@@H](n4cnc5c(O)nc(N)nc54)C[C@@H]3O)[C@@H](COCc3ccc(OCc4ccccc4)c(OCc4ccccc4)c3)O2)c(=O)[nH]c1=O,> 70,> 70
Cc1cn([C@H]2C[C@H](OP(=O)(O)OC[C@H]3O[C@@H](n4cc(C)c(=O)[nH]c4=O)C[C@@H]3OP(=O)(O)OC[C@H]3O[C@@H](n4cnc5c(=O)[nH]c(N)nc54)C[C@@H]3OP(=O)(O)OC[C@H]3O[C@@H](n4cnc5c(=O)[nH]c(N)nc54)C[C@@H]3OP(=O)(O)OC[C@H]3O[C@@H](n4cnc5c(=O)[nH]c(N)nc54)C[C@@H]3OP(=O)(O)OC[C@H]3O[C@@H](n4cnc5c(=O)[nH]c(N)nc54)C[C@@H]3O)[C@@H](COCc3ccc(OCc4ccccc4)c(OCc4ccccc4)c3)O2)c(=O)[nH]c1=O,0.56,> 40
